TRPC4 potent: positive allosteric modulators of TRPC4, primary screen, cell-based, mouse TRPC4beta, HEK293 mu-opioid, Fluo-4 calcium; DAMGO EC20, Fluo-4 Ca2+ flux; hits give high values; B-score at 10 µM; 310,000 tested, 0.42% active; AID 2227, 2009;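 active = B-score of calcium response area above 5 SD of library B-scores, with initial fluorescence ratio within 5 SD of library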
TRPC6 inh: mouse TRPC6 channel inhibitors, primary screen, cell-based, HEK293, membrane potential dye. Short transient receptor potential channel 6 (Mus musculus), Q61143. ACh-evoked depolarization; hits give low values. B-score at 10 µM. 310,000 tested, 1.1% active;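 active = B-score under library mean minus 3 SD, initial fluorescence not abnormally high, positive integrated signal ratio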;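 also: B-score derived from integrated fluorescence ratio over the kinetic read; more negative B-score means stronger inhibition of depolarization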
TRPC4 block: inhibitors of mouse TRPC4 channel, primary screen, Fluo4 calcium, HEK293 TRPC4beta/mu-opioid cells; 300,000 tested, 0.39% active; Short transient receptor potential channel 4 (Mus musculus), Q9QUQ5; AID 2247, 2010; B-score at 10 µM; DAMGO-evoked Fluo4 calcium flux; hits give low values;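 active = B-score over 3 SD under the library average, no early fluorescence shift, positive overall ratio signal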
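Material: HEK293 cells with stable TRPC4beta plus mu-opioid receptor expression / Probe or stimulus: DAMGO in two steps, submaximal then maximal / Compound: single concentration per test compound / Technique: kinetic Fluo4 fluorescence imaging of calcium influx / Read-out: per-well B score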
TRPC4 agonist: activators of mouse TRPC4 channel, primary screen, Fluo4 calcium, HEK293 TRPC4beta/mu-opioid cells. Fluo4 calcium fluorescence; hits give high values. B-score at 10 µM. 310,000 tested, 0.49% active. AID 2237, 2010;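 active = B-score above 5 SD of library B-scores, and initial fluorescence ratio not above library mean plus 5 SD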;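 also: positive B-score marks a calcium rise read as TRPC4 activation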
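Assay system – TRPC4beta and mu-opioid receptor HEK293 stable cells · Measured by – Fluo4 fluorescence, kinetic · Schedule – dye loading 45 min room temperature, 110 s kinetic read · Read-out – B-scored integrated calcium fluorescence ratio · Controls – buffer and maximal DAMGO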
TRPC6 act: mouse TRPC6 channel activators, primary screen, cell-based, HEK293, membrane potential dye. HEK293-TRPC6 membrane potential dye fluorescence; hits give high values. 310,000 tested, 0.13% active. B-score at 10 µM. AID 2550, 2010. Short transient receptor potential channel 6 (Mus musculus), Q61143;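 active = B-score of the integrated fluorescence ratio above library mean plus 3 SD, and starting fluorescence ratio within library mean plus 5 SD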;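 also: higher score means more depolarization so channel activation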
TRPC4 sel inh 2: mouse TRPC4 off-target activity of TRPC6 inhibitors, second screen; shares compounds with TRPC6 inh; HEK293 TRPC4/MOR, membrane potential dye fluorescence; channel activated by saturating DAMGO dose; inhibition, % at 10 µM; 920 tested, 42% active;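 active = compounds whose fluorescence signal differed from control wells by over 3 SD, either direction, in both duplicate plates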
TRPC4 spec: mouse TRPC4 modulation by TRPC6 hits, confirmation, selectivity assay for TRPC6 inhibitor project, cell-based, HEK293 TRPC4/mu-opioid, membrane potential dye; activity change, negative = inhibition, % at 10 µM; shares compounds with TRPC6 inh; 920 tested, 61% active; membrane potential fluorescence;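 active = rise or fall in signal beyond 3 SD of buffer-only wells in both replicate plates, either sign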;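 also: integrated kinetic ratio of fluorescence range over baseline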
HEK293 MPD ctr 2-1: nonspecific membrane potential effects, parental HEK293, confirmation, counter-screen for TRPC6 inhibitor project, cell-based, second counter screen; signal change vs control, % at 10 µM; parental HEK293 membrane potential dye fluorescence; maximal acetylcholine challenge after compound addition; AID 2779, 2010; 920 tested, 31% active; shares compounds with TRPC6 inh;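 active = membrane potential signal moving either way by over 3 SD of the maximum-effect control, in both duplicate plates, meaning non-specific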
HEK293 MPD ctr-1: membrane potential modulation in parental HEK293, confirmation, counter-screen for TRPC6 inhibitor project, cell-based. shares compounds with TRPC6 inh. parental HEK293 membrane potential dye fluorescence. membrane potential signal change, % at 10 µM. 920 tested, 60% active. AID 2780, 2010;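 active = membrane potential signal shifting up or down by more than 3 SD of buffer-only wells, on both duplicate plates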
HEK293 MPD ctr-2: parental HEK293 membrane potential modulation, confirmation, counter-screen for TRPC6 modulator project, cell-based | shares compounds with TRPC6 inh | membrane potential dye fluorescence | 2,400 tested, 51% active | membrane potential signal change, % at 10 µM;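 active = membrane potential signal moves up or down beyond 5 SD from buffer-only wells, on both duplicate plates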
HEK293 MPD ctr 2-2: parental HEK293 nonspecific activity of TRPC6 modulators, second screen; shares compounds with TRPC6 inh; membrane potential dye fluorescence; after compound, maximal acetylcholine stimulation; inhibition, % at 10 µM; 2,400 tested, 14% active;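 active = membrane potential signal drops by more than 5 SD from the mean control signal, in both duplicate plates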
TRPC4/MOR mod: TRPC4 modulation by TRPC6 hit compounds, confirmation, selectivity assay for TRPC6 modulator project, cell-based, HEK293 TRPC4/mu-opioid, membrane potential dye, mouse; shares compounds with TRPC6 inh; membrane potential fluorescence; percent change from control (negative = decrease, positive = increase), % at 10 µM; 2,400 tested, 69% active;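 active = membrane potential signal moved up or down beyond 5 SD of buffer control wells, in both duplicate plates, actives on both sides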
TRPC4/MOR inh 2: mouse TRPC4 off-target activity of TRPC6 modulators, second screen; shares compounds with TRPC6 inh; inhibition, % at 10 µM; HEK293 TRPC4/mu-opioid, membrane potential dye fluorescence; stimulated with maximal-effect DAMGO; 2,400 tested, 55% active;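 active = drop in membrane potential signal beyond 5 SD of the control wells in both duplicate plates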;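 also: TRPC4 counter screen for TRPC6 hits run under conditions tuned for TRPC6 not TRPC4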
TRPC6 block conf: mouse TRPC6 channel inhibitors, confirmation, HEK293 cells, membrane potential dye, duplicate; shares compounds with TRPC6 inh; ACh-evoked depolarization; inhibition, % at 10 µM; 3,300 tested, 43% active;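 active = fluorescence ratio falls more than 5 SD below the full-stimulation control mean, in both duplicate runs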;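 also: integrated fluorescence ratio of peak minus minimum over baseline after agonist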
TRPC6 act confirm: mouse TRPC6 channel activators, confirmation, HEK293 cells, membrane potential dye, duplicate; shares compounds with TRPC6 inh; HEK293-TRPC6 membrane potential dye fluorescence, FDSS; activation, % at 10 µM; 2,800 tested, 11% active;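 active = ratio signal rise beyond 5 SD above unstimulated control wells' mean, seen in both duplicate runs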
Each line names hits and unclear results; the compound was inactive in the other large screens (follow-up assays come after a bar, where shown). In the library only some 2.3% were active in any assay of this set; here they are far more common.

Cc1ccc2nc(N(CCCN(C)C)C(=O)c3ccc(Br)s3)sc2c1	none
COc1ccc(OC)c(CNc2ncc(-c3ccc(F)cc3)n2C)c1	TRPC6 inh -5.3 | HEK293 MPD ctr-2 inactive | HEK293 MPD ctr 2-2 inactive | TRPC4/MOR mod inactive | TRPC4/MOR inh 2 68% | TRPC6 block conf 57% | TRPC6 act confirm inactive
CCCOc1ccc(C(=O)CCN2CCCCC2)cc1	TRPC6 inh -5.4 | HEK293 MPD ctr-2 150% | HEK293 MPD ctr 2-2 inactive | TRPC4/MOR mod 24% | TRPC4/MOR inh 2 inactive | TRPC6 block conf inactive
COc1ccc(S(=O)(=O)N2CCN3CCCC3C2)cc1 (configuration not stated)	none
COc1ccc(CCNC(=O)c2cc3c(=O)n4ccccc4nc3n(CCN3CCOCC3)c2=N)cc1	TRPC6 inh -5.72 | HEK293 MPD ctr-2 inactive | HEK293 MPD ctr 2-2 inactive | TRPC4/MOR mod 74.0% | TRPC4/MOR inh 2 86.5% | TRPC6 block conf inactive | TRPC6 act confirm inactive
COc1ccc(N(C(C)C(=O)Nc2cccnc2)S(C)(=O)=O)cc1 (configuration not stated)	none
COc1ccc(CN(C)C(=O)c2ccc(NC(=O)CC3SC(N4CCCC4)=NC3=O)cc2)c(OC)c1OC (configuration not stated)	none
COc1ccc(NC(=O)c2cccc(-n3c(C)ccc3C)c2)c(OC)c1	none
COc1ccc(-c2nc3n(c2C)Cc2ccccc2-3)cc1	TRPC6 inh -6.17 | HEK293 MPD ctr-2 -69.5% | HEK293 MPD ctr 2-2 inactive | TRPC4/MOR mod -14.5% | TRPC4/MOR inh 2 52.0% | TRPC6 block conf inactive | TRPC6 act confirm inactive
CCOc1ccc(CCNC(=O)CS(=O)Cc2nc(-c3ccccc3C)oc2C)cc1OCC (configuration not stated)	none
CN1CCN(c2ccccc2NC(=O)c2ccc(Br)o2)CC1	TRPC6 inh -9.6 | TRPC4 sel inh 2 28% | TRPC4 spec inactive | HEK293 MPD ctr 2-1 inactive | HEK293 MPD ctr-1 inactive | TRPC6 block conf 87% | TRPC6 act confirm inactive
CCOC(=O)c1cnc2c(C)c(C)ccc2c1NCCN1CCOCC1	TRPC6 inh -5.8 | HEK293 MPD ctr-2 86% | HEK293 MPD ctr 2-2 77% | TRPC4/MOR mod 28% | TRPC4/MOR inh 2 33% | TRPC6 block conf inactive | TRPC6 act confirm inactive
c1cc(CSc2nnc(-c3ccc4c(c3)OCO4)o2)ccn1	none
COc1ccc(NC(=O)CCC(=O)Nc2nnc(C3CCCCC3)s2)c(OC)c1	none
CC1CN(S(=O)(=O)c2cccc(C(=O)Nc3ccccc3N3CCCC3)c2)CC(C)O1 (configuration not stated)	none
Cc1ccc(-n2nnnc2CNC(=O)c2ccc3c(c2)OCO3)cc1C	TRPC6 inh -8.1 | HEK293 MPD ctr-2 inactive | HEK293 MPD ctr 2-2 95% | TRPC4/MOR mod 19% | TRPC4/MOR inh 2 inactive | TRPC6 block conf 80% | TRPC6 act confirm inactive
CN(C)CCCOc1ccc(C(C)(C)c2ccccc2)cc1	none
CCOC(=O)c1ccc(NC(=O)CN(Cc2ccc(Cl)cc2)S(C)(=O)=O)cc1	TRPC6 inh -6.6 | TRPC4 sel inh 2 inactive | TRPC4 spec -12% | HEK293 MPD ctr 2-1 inactive | HEK293 MPD ctr-1 inactive | TRPC6 block conf inactive | TRPC6 act confirm inactive
CCn1ncc(C2=NOC(C(=O)Nc3cnn(C45CC6CC(CC(C6)C4)C5)c3)C2)c1C (configuration not stated)	TRPC6 act 18.7 | HEK293 MPD ctr-2 inactive | HEK293 MPD ctr 2-2 inactive | TRPC4/MOR mod inactive | TRPC4/MOR inh 2 inactive | TRPC6 act confirm 126.5%
Cc1ccc(Cn2c(=O)cc(C(=O)O)c3ccccc32)cc1	none
Nc1nc2ccccc2n1CCOc1ccc(Br)cc1	none
CC(=O)N(Cc1c(C)nn(-c2ccccc2)c1Cl)c1ccc(Cl)cc1	none
Cc1nc2ccccc2n1Cc1ccccc1	none
CCCCC(=O)Nc1cc(N(C)C)nc2ccccc12	none
CCOc1ccc(NC(=O)N(CCN(C)C)C(C)c2cccnc2)cc1 (configuration not stated)	none
O=C(Cn1c(-c2ccccc2)c[n+]2ccsc12)c1ccc(Br)cc1	TRPC6 inh -5.6, TRPC4 agonist 86 | HEK293 MPD ctr-2 -122% | HEK293 MPD ctr 2-2 inactive | TRPC4/MOR mod 60% | TRPC4/MOR inh 2 97% | TRPC6 block conf inactive | TRPC6 act confirm inactive

Assay outcomes deposited in PubChem BioAssay by Johns Hopkins Ion Channel Center.
